{"source": "ChEMBL document CHEMBL1212873", "about": "“Inactivation of protein tyrosine phosphatases by oltipraz and other cancer chemopreventive 1,2-dithiole-3-thiones” (Bioorg Med Chem, 2010)", "key": {"[1]": {"molecular_target": "T1, Tyrosine-protein phosphatase non-receptor type 11 (Homo sapiens) (UniProt Q06124)", "T1 sequence (whole entry)": "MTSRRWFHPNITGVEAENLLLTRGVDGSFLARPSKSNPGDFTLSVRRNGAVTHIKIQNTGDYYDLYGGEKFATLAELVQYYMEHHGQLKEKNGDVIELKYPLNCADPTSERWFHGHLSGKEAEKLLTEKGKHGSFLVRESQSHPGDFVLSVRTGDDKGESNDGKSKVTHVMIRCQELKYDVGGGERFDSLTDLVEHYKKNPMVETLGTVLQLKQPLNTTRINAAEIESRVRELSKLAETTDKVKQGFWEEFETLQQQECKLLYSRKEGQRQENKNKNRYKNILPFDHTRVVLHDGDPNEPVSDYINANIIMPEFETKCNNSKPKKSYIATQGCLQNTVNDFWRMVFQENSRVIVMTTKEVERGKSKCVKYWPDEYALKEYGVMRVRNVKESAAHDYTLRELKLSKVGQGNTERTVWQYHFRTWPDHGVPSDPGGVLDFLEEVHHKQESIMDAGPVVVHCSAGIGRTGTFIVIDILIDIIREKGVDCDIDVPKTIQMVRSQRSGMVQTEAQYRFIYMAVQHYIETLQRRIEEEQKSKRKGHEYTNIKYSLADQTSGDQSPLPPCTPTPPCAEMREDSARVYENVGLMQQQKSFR", "assay": "Irreversible inhibition of SHP2 at 10 to 50 uM in presence of 100 mM dithiothreitol"}, "[2]": {"molecular_target": "T2, Tyrosine-protein phosphatase non-receptor type 1 (Homo sapiens) (UniProt P18031)", "T2 sequence (whole entry)": "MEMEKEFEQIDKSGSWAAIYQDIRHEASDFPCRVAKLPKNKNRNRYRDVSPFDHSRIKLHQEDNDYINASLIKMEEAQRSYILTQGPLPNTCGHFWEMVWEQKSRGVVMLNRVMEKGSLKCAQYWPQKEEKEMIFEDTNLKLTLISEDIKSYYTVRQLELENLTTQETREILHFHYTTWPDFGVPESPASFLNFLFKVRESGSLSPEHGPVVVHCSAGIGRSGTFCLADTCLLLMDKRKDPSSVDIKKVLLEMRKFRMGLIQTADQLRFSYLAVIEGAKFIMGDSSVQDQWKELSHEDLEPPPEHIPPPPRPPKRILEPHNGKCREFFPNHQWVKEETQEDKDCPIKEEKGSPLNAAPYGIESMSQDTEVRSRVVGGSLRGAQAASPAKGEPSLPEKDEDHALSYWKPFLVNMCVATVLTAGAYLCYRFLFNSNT", "assay": "Competitive inhibition of human PTP1B catalytic subunit assessed as enzyme inactivation at 25 uM after 15 mins by spectrophotometry", "how_it_was_run": "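Thiol-free PTP1B (12.5 nM final) with compound at 25 µM and 20 mM pNPP in 50 mM Tris, 50 mM bis-Tris, 100 mM sodium acetate, 10 mM DETAPAC, 1% DMF, pH 7.2, 23 °C. Activity loss followed at 410 nm; apparent inactivation rate from first-order fit of progress curves; mean of three experiments.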"}, "[3]": {"molecular_target": "T2, Tyrosine-protein phosphatase non-receptor type 1 (Homo sapiens)", "details": "50 uM"}, "[4]": {"molecular_target": "T1, Tyrosine-protein phosphatase non-receptor type 11 (Homo sapiens)", "details": "10 to 50 uM"}, "[5]": {"molecular_target": "T1, Tyrosine-protein phosphatase non-receptor type 11 (Homo sapiens)", "details": "10 to 50 uM", "remark": "listed apart in the source"}, "[6]": {"molecular_target": "T2, Tyrosine-protein phosphatase non-receptor type 1 (Homo sapiens)", "details": "2 to 50 uM"}, "[7]": {"molecular_target": "T2, Tyrosine-protein phosphatase non-receptor type 1 (Homo sapiens)", "details": "50 uM", "remark": "listed apart in the source"}, "[8]": {"molecular_target": "T2, Tyrosine-protein phosphatase non-receptor type 1 (Homo sapiens)", "details": "2 to 50 uM", "remark": "listed apart in the source"}, "[9]": {"molecular_target": "T2, Tyrosine-protein phosphatase non-receptor type 1 (Homo sapiens)", "details": "2 to 50 uM", "remark": "listed apart in the source"}, "[10]": {"molecular_target": "T2, Tyrosine-protein phosphatase non-receptor type 1 (Homo sapiens)", "details": "50 uM", "remark": "listed apart in the source"}, "[11]": {"molecular_target": "T2, Tyrosine-protein phosphatase non-receptor type 1 (Homo sapiens)", "details": "2 to 50 uM", "remark": "listed apart in the source"}, "[12]": {"molecular_target": "T1, Tyrosine-protein phosphatase non-receptor type 11 (Homo sapiens)", "details": "10 to 50 uM", "remark": "listed apart in the source"}, "[13]": {"molecular_target": "T2, Tyrosine-protein phosphatase non-receptor type 1 (Homo sapiens)", "details": "2 to 50 uM", "remark": "listed apart in the source"}, "[14]": {"molecular_target": "T2, Tyrosine-protein phosphatase non-receptor type 1 (Homo sapiens)", "details": "50 uM", "remark": "listed apart in the source"}}, "note": "Activity calls are given as the source filed them. The rule behind the calls is not given here."}
{"smiles": "S=c1ccss1", "values": [{"measurement": "inhibition", "setting": "[1]", "value": "inactive"}, {"measurement": "inhibition", "setting": "[2]", "value": "Active"}]}
{"smiles": "COc1ccc(-c2cc(=S)ss2)cc1", "values": [{"measurement": "inhibition", "setting": "[2]", "value": "Active"}]}
{"smiles": "Cc1c(-c2cnccn2)ssc1=S", "values": [{"measurement": "inhibition", "setting": "[3]", "value": "inactive"}, {"measurement": "inhibition", "setting": "[4]", "value": "inactive"}, {"measurement": "inhibition", "setting": "[5]", "value": "Active"}, {"measurement": "inhibition", "setting": "[2]", "value": "Active"}, {"measurement": "inhibition", "setting": "[6]", "value": "Active"}, {"measurement": "inhibition", "setting": "[7]", "value": 50, "unit": "%"}, {"measurement": "inhibition", "setting": "[8]", "value": "Active"}, {"measurement": "inhibition", "setting": "[9]", "value": "Active"}, {"measurement": "inhibition", "setting": "[10]", "value": "> 97", "unit": "%"}, {"measurement": "inhibition", "setting": "[11]", "value": "tde"}, {"measurement": "inhibition", "setting": "[12]", "value": "inactive"}, {"measurement": "inhibition", "setting": "[13]", "value": "Active"}, {"measurement": "inhibition", "setting": "[14]", "value": 70, "unit": "%"}]}
